Screens as filed in PubChem BioAssay.
YB-1 expr inh = inhibitors of YB-1 gene expression, primary screen, cell-based, fluorescence; U2OS, qRT-PCR YB-1 vs CDIP delta delta Cp, 16 h; hits give high values; zero = DMSO, each unit about twofold; delta delta Cp (YB-1 minus CDIP) (no concentration beside the values); 30,000 tested, 0.37% active; AID 434959, 2010;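 active = delta delta Cp rounded down to an integer at or above 3, about 3 SD of DMSO wells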;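 also: higher means less YB-1 transcript or more CDIP transcript relative to DMSO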
T cruzi intra = inhibitors of intracellular Trypanosoma cruzi, primary screen, cell-based, plate reader, single point, set 2. intracellular Trypanosoma cruzi in host cells. activity score (inhibition), % at 5.01 µM. 22,000 tested, 4.9% active; in the data active = activity score above about 55%; inconclusive = no clear call, values can overlap the other calls;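 also: parasites and compound incubated about four days before reading; 0% = median of neutral control wells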
INS-1E rescue = protection of INS-1E cells from cytokine death, primary screen, ATP luminescence, single point; INS-1E cytokine-induced death, 48 h; normalised: neutral wells 0, positive control 100; protection from cytokine-induced ATP loss, % at 10 µM; 20,000 tested, 0.1% active; AID 488910, 2010;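 active = mean replicate protection from cytokine-induced ATP loss at least 50% and at least 75% of replicates each reaching 50%; inconclusive = meets only one of the two criteria, mean or replicate share; inactive = fails both the mean and replicate share criteria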
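Test system: INS-1E rat cells | Quantity: 8000 cells per well | Medium: Phenol-red-free RPMI with 5% fetal bovine serum | Reagent: Cytokine cocktail of IFN-γ, TNF-α and IL-1β | Doses: One compound concentration, pin transfer | Timing: 48 h co-treatment, 10 min post-lysis read | Technique: Luminescent ATP assay (CellTiter-Glo)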
Numbers without * were called inactive; ? = inconclusive; · = not tested or not shown. Many of the other results were omitted from the sample, so hits are more common in it than they were.

SMILES | YB-1 expr inh | T cruzi intra | INS-1E rescue
C[C@@H]1CN([C@@H](C)CO)C(=O)c2cc(NC(=O)C3CC3)ccc2O[C@@H]1CN(C)S(=O)(=O)c1cn(C)cn1 | 0.13 | -14 | 2
COC(=O)C(CC#Cc1ccc2c(c1)[C@]1(C(=O)N2)[C@H](C(=O)NC[C@H](O)c2ccccc2)[C@H]2C(=O)O[C@H](c3ccccc3)[C@H](c3ccccc3)N2[C@@H]1c1ccccc1OCCO)C(=O)OC | 0.14 | · | ·
C[C@@H]1CCCCO[C@@H](CN(C)S(=O)(=O)c2ccccc2)[C@@H](C)CN([C@H](C)CO)C(=O)c2cc(NS(=O)(=O)c3cccs3)ccc2O1 | -0.099 | 2 | -5
Cc1ccc(S(=O)(=O)Nc2ccc3c(c2)C(=O)N([C@@H](C)CO)C[C@@H](C)[C@@H](CN(C)Cc2ccc(C(F)(F)F)cc2)O3)cc1 | 0.29 | -7 | ·
C/C=C(/C)C(=O)O[C@@H](C)[C@@](C)(O)C(=O)O[C@H](C)[C@@H](OC(=O)/C(C)=C\C)c1cc(OC)c2c(c1)OCO2 | -1.3 | · | ·
Cc1ccc(OC(C)(C)C(=O)Nc2ccc(Oc3ccc(F)cc3F)nc2)c2c1CCC2 | -0.031 | · | ·
C[C@H](CO)N1C[C@H](C)[C@H](CN(C)Cc2ccc(C(=O)Nc3ccccc3N)cc2)Oc2ccc(N(C)C)cc2C1=O | 0.69 | 39 | 40
C[C@@H]1CCCCO[C@H](CN(C)C(=O)Nc2ccc(C(F)(F)F)cc2)[C@@H](C)CN([C@H](C)CO)C(=O)c2cc(NC(=O)Nc3ccc(F)cc3)ccc2O1 | -0.36 | 65* | -16
O=C(N/N=C/c1ccc2c(c1)OCCO2)c1ccccc1O | -0.15 | -14 | -18
CC(C)NC(=O)N(C)C[C@H]1Oc2c(NC(=O)Nc3ccc4c(c3)OCO4)cccc2C(=O)N([C@H](C)CO)C[C@H]1C | -8.2 | 0 | 2
C[C@H](CO)N1C[C@H](C)[C@@H](CN(C)C(=O)Nc2ccc(C(F)(F)F)cc2)Oc2c(NC(=O)c3ccncc3)cccc2C1=O | 0.85 | 15 | 11
COc1ccc(CN(C)C[C@@H]2Oc3c(NS(=O)(=O)c4cn(C)cn4)cccc3C(=O)N([C@@H](C)CO)C[C@H]2C)cc1 | -1.1 | -18 | 9
C[C@H]1CN([C@@H](C)CO)C(=O)c2cc(NC(=O)Nc3cccc4ccccc34)ccc2O[C@@H]1CN(C)Cc1ccc(Oc2ccccc2)cc1 | 0.13 | 81* | -26
C[C@@H]1CN([C@H](C)CO)C(=O)c2cc(NS(=O)(=O)c3ccccc3)ccc2O[C@@H]1CN(C)S(=O)(=O)c1ccc(Cl)cc1 | 0.32 | 22 | -11
Cc1noc(C)c1S(=O)(=O)Nc1ccc2c(c1)C(=O)N([C@H](C)CO)C[C@H](C)[C@@H](CN(C)C(=O)CCC(F)(F)F)OCCCC[C@@H](C)O2 | -0.32 | -18 | 7
Cc1ccc(S(=O)(=O)Nc2ccc3c(c2)CC(=O)N([C@@H](C)CO)C[C@@H](C)[C@@H](CN(C)Cc2ccc(Cl)c(Cl)c2)O3)cc1 | 0.64 | 59* | -30
COC(=O)CCCCCCC(=O)N/N=C/c1cc(Br)cc(Br)c1O | -0.12 | 62* | 14
C[C@H](CO)N1C[C@H](C)[C@@H](CN(C)Cc2ccncc2)Oc2c(NC(=O)c3nc4ccccc4s3)cccc2C1=O | -2.9 | 27 | -12
C[C@H]1CN([C@@H](C)CO)C(=O)c2cc(NC(=O)Cn3cnnn3)ccc2O[C@H]1CN(C)S(=O)(=O)c1ccc(Cl)cc1 | 0.36 | 11 | 1
C[C@H]1CN([C@@H](C)CO)C(=O)CCCn2nncc2CO[C@@H]1CN(C)S(=O)(=O)c1ccc2c(c1)OCCCO2 | -0.12 | -10 | 1
CC(C)NC(=O)Nc1ccc2c(c1)C(=O)N([C@@H](C)CO)C[C@H](C)[C@@H](CN(C)Cc1ccc(C(=O)Nc3ccccc3N)cc1)O2 | 0.47 | 58* | -15
Cc1ccc(S(=O)(=O)Nc2ccc3c(c2)CC(=O)N([C@H](C)CO)C[C@@H](C)[C@H](CN(C)Cc2ccc(Cl)c(Cl)c2)O3)cc1 | 0.16 | 65* | 2
C[C@H](CO)N1C[C@H](C)[C@H](CN(C)C(=O)NC2CCCC2)Oc2ncc(-c3cc4ccccc4o3)cc2C1=O | 0.037 | 32 | ·
C[C@H](CO)N1C[C@H](C)[C@@H](CN(C)Cc2ccc3c(c2)OCO3)Oc2c(NC(=O)Nc3ccc(C(F)(F)F)cc3)cccc2C1=O | 0.18 | 83* | -36
C[C@@H]1CN([C@H](C)CO)C(=O)Cc2cc(NC(=O)NC3CCCCC3)ccc2O[C@H]1CN(C)Cc1ccc(C(=O)Nc2ccccc2N)cc1 | -0.14 | 51 | -3
SMILES | YB-1 expr inh | T cruzi intra | INS-1E rescue
COc1ccc(NC(=O)Nc2cccc3c2O[C@@H](CN(C)S(C)(=O)=O)[C@@H](C)CN([C@@H](C)CO)C3=O)cc1 | -0.037 | 5 | 3
C[C@H]1CN([C@@H](C)CO)C(=O)c2cccc(NC(=O)NC3CCCCC3)c2O[C@@H]1CN(C)Cc1ccc(Oc2ccccc2)cc1 | -0.45 | 49 | -21
Cc1ccc(S(=O)(=O)Nc2ccc3c(c2)CC(=O)N([C@@H](C)CO)C[C@H](C)[C@@H](CN(C)S(=O)(=O)c2cccs2)O3)cc1 | -0.16 | -13 | -2
C[C@@H]1CN([C@H](C)CO)C(=O)c2cccc(NC(=O)c3ccc(-c4nccs4)cc3)c2O[C@@H]1CN(C)Cc1ccc(Oc2ccccc2)cc1 | -0.41 | 42 | -52
COc1ccc(S(=O)(=O)Nc2ccc3c(c2)C(=O)N([C@H](C)CO)C[C@H](C)[C@@H](CN(C)Cc2ccc(Cl)c(Cl)c2)OCCCC[C@@H](C)O3)cc1 | -0.83 | 73* | -69
O=C(N/N=C/c1ccc(O)c(F)c1)c1ccccn1 | 0.11 | -8 | -12
CC(C)NC(=O)N(C)C[C@H]1Oc2c(NS(=O)(=O)c3cn(C)cn3)cccc2C(=O)N([C@H](C)CO)C[C@H]1C | 12* | 12 | 3
Cc1ccc(S(=O)(=O)Nc2ccc3c(c2)CC(=O)N([C@H](C)CO)C[C@@H](C)[C@H](CN(C)Cc2ccc(Oc4ccccc4)cc2)O3)cc1 | -0.29 | 50 | -59
C[C@H]1CN([C@@H](C)CO)C(=O)Cc2cc(N(C)C)ccc2O[C@@H]1CN(C)Cc1ccccc1 | 0.16 | 58* | -6
CCOC(=O)c1c(CNC(C)C)oc2ccc(OC)cc12 | 10* | · | ·
C[C@@H]1CN([C@@H](C)CO)C(=O)c2cccc(NC(=O)c3ccncc3)c2O[C@H]1CN(C)Cc1ccc(Cl)c(Cl)c1 | 0.027 | 78* | 3
C[C@@H]1CN([C@H](C)CO)C(=O)c2cc(NC(=O)Cc3ccccc3)ccc2O[C@H]1CN(C)S(=O)(=O)c1ccc(F)cc1 | 0.015 | 7 | -5
C[C@@H]1CN([C@H](C)CO)C(=O)Cc2cc(NC(=O)Nc3ccccc3)ccc2O[C@H]1CN(C)Cc1ccc(C(F)(F)F)cc1 | 0.13 | 55 | -45
